Measured values taken from ChEMBL document CHEMBL2203116, “Synthesis and evaluation of novel carbon-11 labeled oxopurine analogues for positron emission tomography imaging of translocator protein (18 kDa) in peripheral organs” (J Med Chem, 2011).

What was measured:
Pancreas [1] = assay: Biodistribution in LPS-treated Sprague-Dawley rat pancreas at 0.19 nmol, iv by gamma counting; format: ADME, organism-based; settings: in vivo
Outline: (§1)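 Male Sprague-Dawley rats were given intratracheal LPS (E. coli O127:B8, 5.0 mg/kg in 50 μL saline) or 50 μL saline vehicle 24 h before tracer. [11C]Radioligand (16 MBq/200 μL, 0.19 nmol) in saline was injected via the tail vein. Rats were killed at 30 min (n = 4 per group). Tissues were weighed and gamma-counted, expressed as decay-corrected %ID/g.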

Kidney [2] = assay: Drug uptake in Sprague-Dawley rat kidney at 0.15 nmol, iv up to 30 mins by PET scanning; format: ADME, organism-based; settings: in vivo, 0.5 h
Outline: (§2)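 Male Sprague-Dawley rats (6–8 weeks old), isoflurane-anesthetized, prone. ROIs on lung, heart, kidney, liver, small intestine and cardiac blood pool. Uptake decay-corrected to injection time and expressed as SUV (body-weight normalized). n = 4, mean ± SD.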

Heart [3] = assay: Drug uptake in Sprague-Dawley rat heart at 0.15 nmol, iv after 27.5 mins by PET scanning; format: ADME, organism-based; settings: in vivo
Outline: (§3)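 Isoflurane-anesthetized male Sprague-Dawley rats lay prone and received an iv bolus of [11C]radioligand in 200 μL. 3D list-mode emission scans ran 30 min from injection. Regions of interest were drawn on the organs and cardiac blood pool. Uptake was decay-corrected to injection time and expressed as SUV (normalized to injected radioactivity and body weight). Values are mean of n = 4.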

Heart [4] = assay: Drug uptake in Sprague-Dawley rat heart at 0.15 nmol, iv pretreated with unlabeled (R)-PK11195 by PET scanning; format: ADME, organism-based; settings: in vivo
Outline: (§4)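 Isoflurane-anesthetized Sprague-Dawley rats underwent 30-min PET after iv [11C]radioligand, with unlabeled blocker given iv 1 min before tracer. Blockers were (R)-PK11195 at 3.0 mg/kg or AC-5216 at 1.0 mg/kg in 300 μL saline with 10% ethanol and 5% polysorbate 80. Regional uptake was decay-corrected SUV (n = 4).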

Kidney [5] = assay: Drug uptake in Sprague-Dawley rat kidney at 0.15 nmol, iv pretreated with unlabeled AC-5216 by PET scanning; format: ADME, organism-based; settings: in vivo; outline: as §2
Blood [6] = assay: Drug uptake in Sprague-Dawley rat cardiac blood pool at 0.15 nmol, iv after 27.5 mins by PET scanning; format: ADME, organism-based; settings: in vivo; outline: as §3
Lung [7] = assay: Drug uptake in Sprague-Dawley rat lung at 0.15 nmol, iv after 30 mins by PET scanning; format: ADME, organism-based; settings: in vivo, 0.5 h; outline: as §2
Blood [8] = assay: Biodistribution in Sprague-Dawley rat blood at 0.19 nmol, iv by gamma counting; format: ADME, organism-based; settings: in vivo; outline: as §1
Spleen [9] = assay: Biodistribution in LPS-treated Sprague-Dawley rat spleen at 0.19 nmol, iv by gamma counting; format: ADME, organism-based; settings: in vivo; outline: as §1
Kidney [10] = assay: Biodistribution in Sprague-Dawley rat kidney at 0.19 nmol, iv by gamma counting; format: ADME, organism-based; settings: in vivo; outline: as §1
Liver [11] = assay: Drug uptake in Sprague-Dawley rat liver at 0.15 nmol, iv after 2 mins by PET scanning; format: ADME, organism-based; settings: in vivo; outline: as §2
Liver [12] = assay: Biodistribution in Sprague-Dawley rat liver at 0.19 nmol, iv by gamma counting; format: ADME, organism-based; settings: in vivo; outline: as §1
Heart [13] = assay: Drug uptake in Sprague-Dawley rat heart at 0.15 nmol, iv pretreated with unlabeled AC-5216 by PET scanning; format: ADME, organism-based; settings: in vivo; outline: as §4
Liver [14] = assay: Biodistribution in LPS-treated Sprague-Dawley rat liver at 0.19 nmol, iv by gamma counting; format: ADME, organism-based; settings: in vivo; outline: as §1
Spleen [15] = assay: Biodistribution in Sprague-Dawley rat spleen at 0.19 nmol, iv by gamma counting; format: ADME, organism-based; settings: in vivo; outline: as §1
Pancreas [16] = assay: Biodistribution in Sprague-Dawley rat pancreas at 0.19 nmol, iv by gamma counting; format: ADME, organism-based; settings: in vivo; outline: as §1
Kidney [17] = assay: Drug uptake in Sprague-Dawley rat kidney at 0.15 nmol, iv after 2 mins by PET scanning; format: ADME, organism-based; settings: in vivo; outline: as §2
Adrenal [18] = assay: Biodistribution in Sprague-Dawley rat adrenal at 0.19 nmol, iv by gamma counting; format: ADME, organism-based, Adrenal tissue; settings: in vivo; outline: as §1
Muscle tissue [19] = assay: Biodistribution in LPS-treated Sprague-Dawley rat muscle at 0.19 nmol, iv by gamma counting; format: ADME, organism-based; settings: in vivo; outline: as §1
Lung [20] = assay: Drug uptake in Sprague-Dawley rat lung at 0.15 nmol, iv pretreated with unlabeled (R)-PK11195 by PET scanning; format: ADME, organism-based; settings: in vivo; outline: as §2
[21] = Metabolic stability in Sprague-Dawley rat plasma assessed as unchanged compound at 0.32 nmol, iv after 30 mins by analytical radio- HPLC; format: ADME, organism-based; settings: read-out: Stability
Lung [22] = assay: Drug uptake in Sprague-Dawley rat lung at 0.15 nmol, iv after 27.5 mins by PET scanning; format: ADME, organism-based; settings: in vivo; outline: as §2
Adrenal [23] = assay: Biodistribution in LPS-treated Sprague-Dawley rat adrenal at 0.19 nmol, iv by gamma counting; format: ADME, organism-based, Adrenal tissue; settings: in vivo; outline: as §1
Kidney [24] = assay: Drug uptake in Sprague-Dawley rat kidney at 0.15 nmol, iv after 27.5 mins by PET scanning; format: ADME, organism-based; settings: in vivo; outline: as §2
[25] = Metabolic stability in Sprague-Dawley rat lung assessed as unchanged compound at 0.32 nmol, iv after 30 mins by analytical radio- HPLC; format: ADME, organism-based; settings: read-out: Stability
Blood [26] = assay: Drug uptake in Sprague-Dawley rat cardiac blood pool at 0.15 nmol, iv up to 30 mins by PET scanning; format: ADME, organism-based; settings: in vivo, 0.5 h; outline: as §3
[27] = Metabolic stability in Sprague-Dawley rat liver assessed as unchanged compound at 0.32 nmol, iv after 30 mins by analytical radio- HPLC; format: ADME, organism-based; settings: read-out: Stability
Heart [28] = assay: Biodistribution in LPS-treated Sprague-Dawley rat heart at 0.19 nmol, iv by gamma counting; format: ADME, organism-based; settings: in vivo; outline: as §1
Lung [29] = assay: Biodistribution in Sprague-Dawley rat lung at 0.19 nmol, iv by gamma counting; format: ADME, organism-based; settings: in vivo; outline: as §1
Blood [30] = assay: Biodistribution in LPS-treated Sprague-Dawley rat blood at 0.19 nmol, iv by gamma counting; format: ADME, organism-based; settings: in vivo; outline: as §1
Kidney [31] = assay: Drug uptake in Sprague-Dawley rat kidney at 0.15 nmol, iv pretreated with unlabeled (R)-PK11195 by PET scanning; format: ADME, organism-based; settings: in vivo; outline: as §2
Heart [32] = assay: Drug uptake in Sprague-Dawley rat heart at 0.15 nmol, iv after 2 mins by PET scanning; format: ADME, organism-based; settings: in vivo; outline: as §3
Heart [33] = assay: Drug uptake in Sprague-Dawley rat heart at 0.15 nmol, iv up to 30 mins by PET scanning; format: ADME, organism-based; settings: in vivo, 0.5 h; outline: as §3
Liver [34] = assay: Drug uptake in Sprague-Dawley rat liver at 0.15 nmol, iv pretreated with unlabeled AC-5216 measured after 27.5 mins by PET scanning relative to control; format: ADME, organism-based; settings: in vivo
Outline: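 Male Sprague-Dawley rats, 6-8 weeks, isoflurane-anesthetized. A blocking TSPO ligand (1.0 mg/kg, in 300 μL saline with 10% ethanol and 5% polysorbate 80) was injected 1 min before iv radioligand (16-18 MBq/200 μL). Liver ROI as decay-corrected SUV (injected activity, body weight), 27.5-min value versus controls; n = 4.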

Liver [35] = assay: Drug uptake in Sprague-Dawley rat liver at 0.15 nmol, iv pretreated with unlabeled (R)-PK11195 measured after 27.5 mins by PET scanning relative to control; format: ADME, organism-based; settings: in vivo
Outline: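 Male Sprague-Dawley rats, 6-8 weeks old, under isoflurane, prone. An unlabeled TSPO blocking ligand (3.0 mg/kg) was injected 1 min before the iv radioligand (16-18 MBq/200 μL). A liver ROI was decay-corrected and expressed as SUV normalized to injected activity and body weight. The 27.5-min value was compared with unblocked controls; n = 4.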

Blood [36] = assay: Drug uptake in Sprague-Dawley rat cardiac blood pool at 0.15 nmol, iv after 2 mins by PET scanning; format: ADME, organism-based; settings: in vivo; outline: as §3
Muscle tissue [37] = assay: Biodistribution in Sprague-Dawley rat muscle at 0.19 nmol, iv by gamma counting; format: ADME, organism-based; settings: in vivo; outline: as §1

Drug uptake (Pancreas [1]): 0.37 % ID/g
Drug uptake (Kidney [2]): Active
SUV (Heart [3]): 0.9
Drug uptake (Heart [4]): Not Active
Drug uptake (Kidney [5]): Not Active
SUV (Blood [6]): 0.4
Drug uptake (Lung [7]): Active
Drug uptake (Blood [8]): 0.06 % ID/g
Drug uptake (Spleen [9]): 1.88 % ID/g
Drug uptake (Kidney [10]): 1.78 % ID/g
SUV (Liver [11]): 1.6
Drug uptake (Liver [12]): 0.53 % ID/g
Drug uptake (Heart [13]): Not Active
Drug uptake (Liver [14]): 1.03 % ID/g
Drug uptake (Spleen [15]): 1.88 % ID/g
Drug uptake (Pancreas [16]): 0.38 % ID/g
SUV (Kidney [17]): 3.3
Drug uptake (Adrenal [18]): 7.49 % ID/g
Drug uptake (Muscle tissue [19]): 0.1 % ID/g
Drug uptake (Lung [20]): Not Active
remaining at 0.5 h [21]: 23.4%
SUV (Lung [22]): 0.5
Drug uptake (Adrenal [23]): 5.27 % ID/g
SUV (Kidney [24]): 1
remaining at 0.5 h [25]: 92.1%
Drug uptake (Blood [26]): Active
remaining at 0.5 h [27]: 43.6%
Drug uptake (Heart [28]): 2.17 % ID/g
Drug uptake (Lung [29]): 1.65 % ID/g
Drug uptake (Blood [30]): 0.08 % ID/g
Drug uptake (Kidney [31]): Not Active
SUV (Heart [32]): 4.6
Drug uptake (Heart [33]): Active
fold change (FC) (Liver [34]): 1.5
fold change (FC) (Liver [35]): 1.5
SUV (Blood [36]): 3
Drug uptake (Muscle tissue [37]): 0.11 % ID/g
SMILES: CCN(Cc1ccncc1)C(=O)Cn1c(=O)n([11CH3])c2cnc(-c3ccccc3)nc21
